Data as given in ChEMBL document CHEMBL4689842, “EUbOPEN Chemogenomics Library wave 1” (2021).

Tested on: Fibroblast
Experiment: Multiplex assay against human fibroblast
Assay type: toxicity, cell-based
Outline: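 Cells stained live at seeding with Hoechst33342, BioTracker Green Microtubule Cytoskeleton Dye, MitoTracker Red and Annexin V Alexa Fluor 680 were imaged on a CQ1 microscope at 37°C and 5% CO2 after compound addition. Their classification by CellPathfinder machine-learning gating ran from Hoechst high-intensity objects versus normal cells, to healthy, pyknosed or fragmented nuclei among normal cells, to mitotic or apoptotic among pyknosed cells. Tubulin, mitochondrial-mass and membrane-permeability phenotypes are per cents of healthy-nucleus cells.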

[1] = 12 h, 1 µM, compound concentration 1 uM, replicate 1
[2] = 12 h, 1 µM, compound concentration 1 uM, replicate 2
[3] = 12 h, 10 µM, compound concentration 10 uM, replicate 1
[4] = 12 h, 10 µM, compound concentration 10 uM, replicate 2
[5] = 24 h, 1 µM, compound concentration 1 uM, replicate 1
[6] = 24 h, 1 µM, compound concentration 1 uM, replicate 2
[7] = 24 h, 10 µM, compound concentration 10 uM, replicate 1
[8] = 24 h, 10 µM, compound concentration 10 uM, replicate 2
[9] = 48 h, 1 µM, compound concentration 1 uM, replicate 1
[10] = 48 h, 1 µM, compound concentration 1 uM, replicate 2
[11] = 48 h, 10 µM, compound concentration 10 uM, replicate 1
[12] = 48 h, 10 µM, compound concentration 10 uM, replicate 2

Compound: COc1ncc(-c2ccc3nccc(-c4ccnnc4)c3c2)cc1NS(=O)(=O)c1ccc(F)cc1F [OMIPALISIB]
- Population Apoptotic (%) [1]: 57%
- Population Fragmented Nuclei (%) [1]: 21%
- Population Healthy Nuclei (%) [1]: 49%
- Population Hoechst High Intensity Objects (%) [1]: 12%
- Population Membrane Permeable-Phenotype (%) [1]: 28%
- Population Mitochondria Different-Phenotype (%) [1]: 2%
- Population Mitotic Cells (%) [1]: 42%
- Population Normal (%) [1]: 87%
- Population Pyknosed Nuclei (%) [1]: 29%
- Population Tubulin-Different-Phenotype (%) [1]: 51%
- Total Cell Count [1]: 81
- Population Apoptotic (%) [2]: 50%
- Population Fragmented Nuclei (%) [2]: 46%
- Population Healthy Nuclei (%) [2]: 42%
- Population Hoechst High Intensity Objects (%) [2]: 7%
- Population Membrane Permeable-Phenotype (%) [2]: 16%
- Population Mitochondria Different-Phenotype (%) [2]: 16%
- Population Mitotic Cells (%) [2]: 50%
- Population Normal (%) [2]: 92%
- Population Pyknosed Nuclei (%) [2]: 11%
- Population Tubulin-Different-Phenotype (%) [2]: 23%
- Total Cell Count [2]: 51
- Population Apoptotic (%) [3]: 78%
- Population Fragmented Nuclei (%) [3]: 20%
- Population Healthy Nuclei (%) [3]: 38%
- Population Hoechst High Intensity Objects (%) [3]: 18%
- Population Membrane Permeable-Phenotype (%) [3]: 30%
- Population Mitochondria Different-Phenotype (%) [3]: 6%
- Population Mitotic Cells (%) [3]: 21%
- Population Normal (%) [3]: 81%
- Population Pyknosed Nuclei (%) [3]: 41%
- Population Tubulin-Different-Phenotype (%) [3]: 73%
- Total Cell Count [3]: 96
- Population Apoptotic (%) [4]: 65%
- Population Fragmented Nuclei (%) [4]: 33%
- Population Healthy Nuclei (%) [4]: 27%
- Population Hoechst High Intensity Objects (%) [4]: 7%
- Population Membrane Permeable-Phenotype (%) [4]: 11%
- Population Mitochondria Different-Phenotype (%) [4]: 16%
- Population Mitotic Cells (%) [4]: 34%
- Population Normal (%) [4]: 92%
- Population Pyknosed Nuclei (%) [4]: 39%
- Population Tubulin-Different-Phenotype (%) [4]: 22%
- Total Cell Count [4]: 77
- Population Apoptotic (%) [5]: 58%
- Population Fragmented Nuclei (%) [5]: 30%
- Population Healthy Nuclei (%) [5]: 53%
- Population Hoechst High Intensity Objects (%) [5]: 10%
- Population Membrane Permeable-Phenotype (%) [5]: 32%
- Population Mitochondria Different-Phenotype (%) [5]: 2%
- Population Mitotic Cells (%) [5]: 41%
- Population Normal (%) [5]: 89%
- Population Tubulin-Different-Phenotype (%) [5]: 42%
- Total Cell Count [5]: 84
- Population Apoptotic (%) [6]: 33%
- Population Fragmented Nuclei (%) [6]: 43%
- Population Healthy Nuclei (%) [6]: 40%
- Population Hoechst High Intensity Objects (%) [6]: 11%
- Population Membrane Permeable-Phenotype (%) [6]: 24%
- Population Mitochondria Different-Phenotype (%) [6]: 17%
- Population Mitotic Cells (%) [6]: 66%
- Population Normal (%) [6]: 88%
- Population Pyknosed Nuclei (%) [6]: 16%
- Population Tubulin-Different-Phenotype (%) [6]: 37%
- Total Cell Count [6]: 50
- Population Apoptotic (%) [7]: 66%
- Population Fragmented Nuclei (%) [7]: 25%
- Population Healthy Nuclei (%) [7]: 49%
- Population Hoechst High Intensity Objects (%) [7]: 20%
- Population Membrane Permeable-Phenotype (%) [7]: 31%
- Population Mitochondria Different-Phenotype (%) [7]: 11%
- Population Mitotic Cells (%) [7]: 33%
- Population Normal (%) [7]: 79%
- Population Pyknosed Nuclei (%) [7]: 25%
- Population Tubulin-Different-Phenotype (%) [7]: 80%
- Total Cell Count [7]: 89
- Population Apoptotic (%) [8]: 80%
- Population Fragmented Nuclei (%) [8]: 27%
- Population Healthy Nuclei (%) [8]: 22%
- Population Hoechst High Intensity Objects (%) [8]: 11%
- Population Membrane Permeable-Phenotype (%) [8]: 35%
- Population Mitochondria Different-Phenotype (%) [8]: 28%
- Population Mitotic Cells (%) [8]: 20%
- Population Normal (%) [8]: 88%
- Population Pyknosed Nuclei (%) [8]: 49%
- Population Tubulin-Different-Phenotype (%) [8]: 42%
- Total Cell Count [8]: 81
- Population Apoptotic (%) [9]: 42%
- Population Fragmented Nuclei (%) [9]: 40%
- Population Healthy Nuclei (%) [9]: 48%
- Population Hoechst High Intensity Objects (%) [9]: 16%
- Population Membrane Permeable-Phenotype (%) [9]: 21%
- Population Mitochondria Different-Phenotype (%) [9]: 12%
- Population Mitotic Cells (%) [9]: 57%
- Population Normal (%) [9]: 83%
- Population Pyknosed Nuclei (%) [9]: 10%
- Population Tubulin-Different-Phenotype (%) [9]: 37%
- Total Cell Count [9]: 79
- Population Apoptotic (%) [10]: 0%
- Population Fragmented Nuclei (%) [10]: 47%
- Population Healthy Nuclei (%) [10]: 52%
- Population Hoechst High Intensity Objects (%) [10]: 13%
- Population Membrane Permeable-Phenotype (%) [10]: 35%
- Population Mitochondria Different-Phenotype (%) [10]: 3%
- Population Mitotic Cells (%) [10]: 0%
- Population Normal (%) [10]: 86%
- Population Pyknosed Nuclei (%) [10]: 0%
- Population Tubulin-Different-Phenotype (%) [10]: 53%
- Total Cell Count [10]: 61
- Population Apoptotic (%) [11]: 63%
- Population Fragmented Nuclei (%) [11]: 34%
- Population Healthy Nuclei (%) [11]: 50%
- Population Hoechst High Intensity Objects (%) [11]: 17%
- Population Membrane Permeable-Phenotype (%) [11]: 31%
- Population Mitochondria Different-Phenotype (%) [11]: 14%
- Population Mitotic Cells (%) [11]: 36%
- Population Normal (%) [11]: 82%
- Population Pyknosed Nuclei (%) [11]: 15%
- Population Tubulin-Different-Phenotype (%) [11]: 82%
- Total Cell Count [11]: 85
- Population Apoptotic (%) [12]: 0%
- Population Fragmented Nuclei (%) [12]: 33%
- Population Healthy Nuclei (%) [12]: 65%
- Population Hoechst High Intensity Objects (%) [12]: 12%
- Population Membrane Permeable-Phenotype (%) [12]: 20%
- Population Mitochondria Different-Phenotype (%) [12]: 8%
- Population Mitotic Cells (%) [12]: 100%
- Population Normal (%) [12]: 87%
- Population Pyknosed Nuclei (%) [12]: 1%
- Population Tubulin-Different-Phenotype (%) [12]: 93%
- Total Cell Count [12]: 86
